The text below walks through data of ChEMBL document CHEMBL2169809, “Identification of high-affinity P2Y₁₂ antagonists based on a phenylpyrazole glutamic acid piperazine backbone” (J Med Chem, 2012).

Each structure is given as a SMILES string.

Experiment [1] concerns Platelet. Put plainly: Inhibition of ADP-stimulated platelet aggregation in human isolated platelets by light transmission aggregometry based Born method. The class given is functional, cell-based. The essentials:
(§1)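 Platelets were pelleted from PRP (430g, 20 min, room temperature) and resuspended in modified Tyrode's buffer (145 mM NaCl, 5 mM KCl, 5.5 mM glucose, 15 mM Hepes, pH 7.4). CaCl2 (0.5 mM final) was added for 2 min at 37 °C, then fibrinogen (1 mg/mL final), then antagonist. Agonist was ADP, collagen or thrombin (0.1 U/mL final). Born aggregometry with stirring; % inhibition from AUC; IC50 from at least triplicate runs.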

The subject of experiment [2] is Platelet. Put plainly: Inhibition of ADP-stimulated platelet aggregation in human platelet rich plasma by 96-well format based turbidimetric method. The class given is functional. An outline of the steps: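 Citrated (ACD-A) donor blood was spun at 150g for 15 min at room temperature to give PRP. PRP was adjusted with PPP to 3 × 10^8 platelets/mL. Compound, diluted in NaCl, was preincubated with hPRP for 5 min before ADP was added.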

In experiment [3] the test system is Platelet. Put plainly: Inhibition of ADP-stimulated platelet aggregation in human platelet rich plasma by light transmission aggregometry based Born method. The class given is functional, cell-based.
Experiment [4] relates to Platelet. The experiment can be described thus: Inhibition of collagen-stimulated platelet aggregation in human isolated platelets by light transmission aggregometry based Born method. Format: functional, cell-based. The essentials:
as §1

The subject of another experiment is Canis familiaris. Put plainly: Antiplatelet aggregatory activity in dog assessed as inhibition of ADP-induced platelet aggregation at 10 mg/kg after 24 hrs. The class given is functional. The conditions noted are these: Canis lupus familiaris. The essentials:
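Ex vivo dog model: compound given orally at 10 mg/kg. Whole-blood platelet aggregation was measured by impedance 24 h after dosing, with ADP as agonist. Inhibition was calculated from mean area under the curve.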

Another experiment addresses P2Y purinoceptor 1 (Homo sapiens, UniProt P47900). Put plainly: Displacement of [33P]2-MeS-ADP from human recombinant P2Y1 receptor expressed in CHO cell membranes by scintillation counting method.
Experiment [5] has as its system Platelet. The experiment can be described thus: Inhibition of thrombin-stimulated platelet aggregation in human isolated platelets by light transmission aggregometry based Born method. The class given is functional, cell-based. The essentials: as §1
For the next experiment, the target named is P2Y purinoceptor 12 (Homo sapiens, UniProt Q9H244). The experiment can be described thus: Displacement of [33P]2-MeS-ADP from human recombinant P2Y12 receptor expressed in CHO cell membranes by scintillation counting method.
Chain of P2Y purinoceptor 12 (Q9H244 whole entry): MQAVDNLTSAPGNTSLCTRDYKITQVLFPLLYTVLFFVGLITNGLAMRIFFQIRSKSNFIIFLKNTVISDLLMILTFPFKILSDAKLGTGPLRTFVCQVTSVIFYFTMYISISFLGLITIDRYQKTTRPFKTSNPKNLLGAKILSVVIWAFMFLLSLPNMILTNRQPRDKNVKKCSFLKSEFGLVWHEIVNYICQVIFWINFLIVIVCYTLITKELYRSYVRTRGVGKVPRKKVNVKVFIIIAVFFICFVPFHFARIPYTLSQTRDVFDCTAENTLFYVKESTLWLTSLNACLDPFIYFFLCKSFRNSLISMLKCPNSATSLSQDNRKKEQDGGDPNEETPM

Chain of P2Y purinoceptor 1 (P47900 whole entry): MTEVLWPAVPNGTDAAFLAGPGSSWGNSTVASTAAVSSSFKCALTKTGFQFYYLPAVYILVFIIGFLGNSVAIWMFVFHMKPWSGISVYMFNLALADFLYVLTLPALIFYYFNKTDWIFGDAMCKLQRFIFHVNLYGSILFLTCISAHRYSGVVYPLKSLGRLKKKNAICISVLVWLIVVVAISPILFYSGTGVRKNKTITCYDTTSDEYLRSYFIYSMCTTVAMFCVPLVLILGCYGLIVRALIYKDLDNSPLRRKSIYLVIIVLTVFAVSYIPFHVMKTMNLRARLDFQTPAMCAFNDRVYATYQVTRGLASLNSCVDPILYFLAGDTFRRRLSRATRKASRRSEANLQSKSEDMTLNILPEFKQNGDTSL

Usually IC50 stands for the concentration needed to halve the response being measured. High values mean weaker potency, low ones greater potency. Usually inhibition in vivo stands for the relative decrease from the control value, in per cent. Usually Ki stands for a dissociation constant, usually derived from enzyme kinetics or from competition with a known ligand. With `CCCCOC(=O)N1CCN(C(=O)CNC(=O)c2cc(OCC(=O)N3CCC[C@H]3C(=O)NC3CCC3)n(-c3ccccc3)n2)CC1`, the IC50 was 22 nM in the experiment on Platelet [1]; 30 nM in the experiment on Platelet [2]; 46 nM in the experiment on Platelet [3]; over 2000 nM in the experiment on Platelet [4]; over 2000 nM in the experiment with Platelet [5]. The inhibition in vivo at 10 mg/kg in the experiment on Canis familiaris was 73%. For the same compound, the Ki was over 20 µM at P2Y purinoceptor 1 and 7.7 nM on P2Y purinoceptor 12.
As for `CCOC(=O)N1CCN(C(=O)CNC(=O)c2cc(OCC(=O)N3CCC[C@H]3C(=O)NC3CCC3)n(-c3ccccc3)n2)CC1`, the IC50 with Platelet [1] is 99 nM; with Platelet [2], 90 nM; in the experiment with Platelet [3] it was 100 nM; with Platelet [4], over 2000 nM; in the experiment with Platelet [5] it was over 2000 nM. Further, the Ki on P2Y purinoceptor 12 was determined as 107 nM.
Regarding `CCOC(=O)N1CCN(C(=O)[C@H](CCc2nnn[nH]2)NC(=O)c2cc(OCC(=O)N3CCC[C@H]3C(=O)NC3CCC3)n(-c3ccccc3)n2)CC1`, the IC50 was found to be 40 nM in the experiment on Platelet [2] and 69 nM in the experiment with Platelet [3]. The Ki at P2Y purinoceptor 12 was determined as 5 nM.
Consider `CCOC(=O)N1CCN(C(=O)[C@H](CCC(=O)O)NC(=O)c2cc(OCC(=O)N3CCC[C@H]3C(=O)NCC3CCC3)n(-c3ccccc3)n2)CC1`, for which the IC50 was determined as 100 nM in the experiment on Platelet [2] and 72 nM in the experiment on Platelet [3]. Moreover, the Ki at P2Y purinoceptor 12 came out at 19 nM.
For `CCCOC(=O)N1CCN(C(=O)[C@H](CCC(=O)O)NC(=O)c2cc(OCC(=O)N3CCC[C@H]3C(=O)NC3CCC3)n(-c3ccccc3)n2)CC1`, the IC50 is 21 nM in the experiment with Platelet [2] and 30 nM in the experiment with Platelet [3]. Moreover, on P2Y purinoceptor 12, the Ki turned out to be 3.1 nM.
Taken in the same sequence, the figures for `CCCCOC(=O)N1CCN(C(=O)[C@H](CCCO)NC(=O)c2cc(OCC(=O)N3CCC[C@H]3C(=O)NC3CCC3)n(-c3ccccc3)n2)CC1` were 92 nM, 70 nM and 6.5 nM.
On to `CCOC(=O)N1CCN(C(=O)[C@H](CCC(=O)O)NC(=O)c2cc(OCC(=O)N3CCC[C@H]3C(=O)NC3CCCC3)n(-c3ccccc3)n2)CC1`, for which the IC50 in the experiment on Platelet [2] is 13 nM; with Platelet [3], 38 nM. Besides, the Ki at P2Y purinoceptor 12 worked out at 20 nM.
With `CCOC(=O)N1CCN(C(=O)[C@H](CCC(=O)O)NC(=O)c2cc(OCC(=O)N3CCC[C@H]3C(=O)NC3CCC3)n(-c3ccccc3)n2)CC1`, the IC50 in the experiment on Platelet [1] was 7 nM; with Platelet [2] it was 25 nM; in the experiment with Platelet [3], 9 nM; in the experiment on Platelet [4] it was over 2000 nM; in the experiment on Platelet [5], over 2000 nM. Further, the Ki is over 20 µM at P2Y purinoceptor 1 and 7.3 nM on P2Y purinoceptor 12.
For the compound `CCCCOC(=O)NC1CCN(C(=O)[C@H](CCC(=O)O)NC(=O)c2cc(OCC(=O)N3CCC[C@H]3C(=O)NC3CCC3)n(-c3ccccc3)n2)CC1`, the IC50 was determined as 55 nM with Platelet [2] and 120 nM in the experiment on Platelet [3]. Further, the Ki on P2Y purinoceptor 12 was 22 nM.
For `CCCNC(=O)[C@@H]1CCCN1C(=O)COc1cc(C(=O)N[C@@H](CCC(=O)O)C(=O)N2CCN(C(=O)OCC)CC2)nn1-c1ccccc1`, the IC50 with Platelet [2] is 58 nM; in the experiment with Platelet [3] it was 91 nM. Also, the Ki on P2Y purinoceptor 12 is 66 nM.
Consider `CCOC(=O)N1CCN(C(=O)[C@H](CCC(=O)O)NC(=O)c2cc(OCC(=O)N3CCC[C@H]3C(=O)N3CCCCC3)n(-c3ccccc3)n2)CC1`, for which the IC50 with Platelet [2] is 70 nM; in the experiment on Platelet [3], 73 nM. The Ki at P2Y purinoceptor 12 stood at 56 nM.
Taken in the same sequence, the figures for `CCOC(=O)N1CCN(C(=O)[C@H](CCC(=O)O)NC(=O)c2cc(OCC(=O)C3CC3)n(-c3ccccc3)n2)CC1` were 2600 nM, 2510 nM and 249 nM.
Take `CCOC(=O)N1CCN(C(=O)[C@H](CCO)NC(=O)c2cc(OCC(=O)N3CCC[C@H]3C(=O)NC3CCC3)n(-c3ccccc3)n2)CC1`: the values for the IC50 in the experiment on Platelet [2] and in the experiment with Platelet [3] were 210 nM and 120 nM, respectively. At P2Y purinoceptor 12, the Ki is 23 nM.
In the case of `CCOC(=O)COc1cc(C(=O)N[C@@H](CCC(=O)O)C(=O)N2CCN(C(=O)OCC)CC2)nn1-c1ccccc1`, the IC50 in the experiment on Platelet [2] turned out to be 2250 nM; with Platelet [3] it was 2480 nM. At P2Y purinoceptor 12, the Ki is 372 nM.
For `CCOC(=O)N1CCN(C(=O)[C@H](CCC(=O)O)NC(=O)c2cc(OC3(C(=O)OCC)CCC3)n(-c3ccccc3)n2)CC1`, the IC50 with Platelet [1] is 701 nM; in the experiment with Platelet [2] it was 3300 nM; with Platelet [3], 2930 nM; with Platelet [4], over 2000 nM; in the experiment on Platelet [5] it was over 2000 nM. The Ki at P2Y purinoceptor 1 was over 20 µM; at P2Y purinoceptor 12, 139 nM.
Regarding `CCOC(=O)N1CCN(C(=O)[C@H](CCC(=O)O)NC(=O)c2cc(OCC(=O)C(C)(C)C)n(-c3ccccc3)n2)CC1`, the IC50 in the experiment with Platelet [2] was found to be 3730 nM; in the experiment on Platelet [3], 2460 nM. Moreover, at P2Y purinoceptor 12, the Ki was 242 nM.
